Laboratory results taken from ChEMBL document CHEMBL1154369, “Betulin-derived compounds as inhibitors of alphavirus replication” (J Nat Prod, 2009).
Activity calls are given as the source filed them. The calls are words filed in the database; no cut-off is given here.

What was measured:
Semliki Forest virus [1] = assay: Antiviral activity against SFV infected in BHK cells assessed as surviving virus fraction at 50 uM after 14 hrs by luciferase reporter gene assay; assay type: functional; set-up: scale not given here
Semliki Forest virus [2] = assay: Antiviral activity against SFV infected in BHK cells after 14 hrs by luciferase reporter gene assay; assay type: functional, organism-based
In short: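 SFV-Rluc reporter virus from infectious cDNA clone; BHK-21 cells infected at low multiplicity (0.001 PFU/cell) and incubated 14 h, spanning over 2 infectious cycles. Serial dilutions of each derivative tested. Luciferase read-out as surviving virus fraction. IC50 from a sigmoidal dose-response fit; means ± SD, n = 6. 3′-Amino-3′-deoxyadenosine (20 µM) served as screen positive control.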

[3] = Cytotoxicity against human HuH7 cells assessed as cell viability at 50 uM after 24 hrs
[4] = Cytotoxicity against human HuH7 cells assessed as cell viability at 500 uM after 24 hrs; assay type: cell-based, Huh-7; conditions: read-out: Activity
In short: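 Huh-7 human hepatocellular carcinoma cells exposed 24 h to derivative at 500 µM in an extended cytotoxicity analysis. Viability measured as intracellular ATP content and reported as surviving fraction.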

Semliki Forest virus [5] = assay: Antiviral activity against SFV infected in BHK cells assessed as surviving virus fraction at 200 uM after 14 hrs by luciferase reporter gene assay in presence of 50 ug/ml guanosine; assay type: functional, organism-based
Sindbis virus = assay: Antiviral activity against Sindbis virus infected in BHK cells assessed as inhibition of RNA synthesis after 14 hrs by [3H]uridine incorporation assay; assay type: functional, organism-based
In short: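 Sindbis virus from infectious cDNA clone grown in BHK-21 cells. Viral RNA synthesis rate measured by [3H]-uridine labeling. Serial compound dilutions from 16 pM to 50 µM. IC50 from nonlinear regression to sigmoidal dose-response curves; means ± SD, n = 4.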

Semliki Forest virus [6] = assay: Antiviral activity against SFV infected in BHK cells assessed as decrease in surviving virus fraction at 50 uM treated during time of viral adsorption for 1 hr measured after 5 hrs by luciferase reporter gene assay; assay type: functional, organism-based
In short: (§1)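 Time-of-addition run with SFV-Rluc at high multiplicity (5 PFU/cell) in BHK-21 cultures, covering a single replication cycle. Compound present throughout (0-5 h), only during adsorption (0-1 h), at 1-5 h, or at 2-5 h. Surviving fraction is the remaining Renilla luciferase activity, read at 5 h per legend (4.5 h in text); means ± SD, n = 4.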

Semliki Forest virus [7] = assay: Antiviral activity against SFV infected in BHK cells assessed as decrease in surviving virus fraction at 50 uM treated 1 hr after viral adsorption measured after 5 hrs by luciferase reporter gene assay; assay type: functional, organism-based; in short: as §1
Semliki Forest virus [8] = assay: Antiviral activity against SFV infected in BHK cells assessed as decrease in surviving virus fraction at 50 uM treated 2 hr after viral adsorption measured after 5 hrs by luciferase reporter gene assay; assay type: functional, organism-based; in short: as §1
Semliki Forest virus [9] = assay: Antiviral activity against SFV infected in BHK cells assessed as decrease in surviving virus fraction at 200 uM treated during time of viral adsorption for 1 hr measured after 5 hrs by luciferase reporter gene assay; assay type: functional, organism-based; in short: as §1
Semliki Forest virus [10] = assay: Antiviral activity against SFV infected in BHK cells assessed as decrease in surviving virus fraction at 200 uM treated 1 hr after viral adsorption measured after 5 hrs by luciferase reporter gene assay; assay type: functional, organism-based; in short: as §1
Semliki Forest virus [11] = assay: Antiviral activity against SFV infected in BHK cells assessed as surviving virus fraction at 50 uM after 14 hrs by luciferase reporter gene assay in presence of 50 ug/ml guanosine; assay type: functional, organism-based
Semliki Forest virus [12] = assay: Antiviral activity against SFV infected in BHK cells assessed as surviving virus fraction at 20 uM after 14 hrs by luciferase reporter gene assay; assay type: functional
In short: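 BHK-21 cells were infected with the luciferase marker virus SFV-Rluc, made from an infectious cDNA clone, at a low multiplicity of 0.001 PFU/cell. Infection ran through more than 2 infectious cycles over a 14 h incubation, and the read-out was luciferase reporter activity. The surviving fraction was the percentage of viral replication remaining. The screen was automated and run in triplicate.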

Semliki Forest virus [13] = assay: Antiviral activity against SFV infected in BHK cells assessed as decrease in surviving virus fraction at 200 uM treated 2 hr after viral adsorption measured after 5 hrs by luciferase reporter gene assay; assay type: functional, organism-based; in short: as §1

CC(=O)OC[C@]12CC[C@]3(C(C)C)C1=C1[C@H](C[C@@H]4[C@@]5(C)CC[C@H](OC(C)=O)C(C)(C)[C@@H]5CC[C@@]4(C)[C@]1(C)CC2)n1c(=O)n(-c2cccc(Cl)c2)c(=O)n13
Activity (Semliki Forest virus [1]): 1%
IC50 (Semliki Forest virus [2]; read-out: IC50): 22.1 µM
IC50 (Semliki Forest virus [2]; read-out: pIC50 (converted)): 22.4 µM
viability at 24 h, 50 µM [3]: 95%
viability at 24 h, 500 µM [4]: > 80%

CC(=O)OC[C@]12CC[C@]3(C(C)C)C1=C1[C@H](C[C@@H]4[C@@]5(C)CC[C@H](OC(C)=O)C(C)(C)[C@@H]5CC[C@@]4(C)[C@]1(C)CC2)n1c(=O)n(-c2cccc([N+](=O)[O-])c2)c(=O)n13
Activity (Semliki Forest virus [1]): 3%
IC50 (Semliki Forest virus [2]; read-out: IC50): 22.9 µM
IC50 (Semliki Forest virus [2]; read-out: pIC50 (converted)): 22.9 µM
viability at 24 h, 50 µM [3]: 108%
viability at 24 h, 500 µM [4]: > 80%

C=C(C)[C@@H]1CC[C@]2(COC(C)=O)CC[C@]3(C)[C@H](CC[C@@H]4[C@@]5(C)CCC(=O)C(C)(C)[C@@H]5CC[C@]43C)[C@@H]12
Activity (Semliki Forest virus [1]): 11%
IC50 (Semliki Forest virus [2]; read-out: IC50): 48.5 µM
IC50 (Semliki Forest virus [2]; read-out: pIC50 (converted)): 47.9 µM
viability at 24 h, 50 µM [3]: 83%
viability at 24 h, 500 µM [4]: > 80%

C=C(C)[C@@H]1CC[C@]2(CO)CC[C@]3(C)[C@H](CC[C@@H]4[C@@]5(C)CC[C@H](OC(C)=O)C(C)(C)[C@@H]5CC[C@]43C)[C@@H]12
Activity (Semliki Forest virus [1]): 3%
IC50 (Semliki Forest virus [2]; read-out: IC50): 24.2 µM
IC50 (Semliki Forest virus [2]; read-out: pIC50 (converted)): 24 µM
viability at 24 h, 50 µM [3]: 86%
viability at 24 h, 500 µM [4]: > 80%

NC(=O)c1ncn([C@@H]2O[C@H](CO)[C@@H](O)[C@H]2O)n1 [RIBAVIRIN]
IC50 (Semliki Forest virus [2]; read-out: IC50): 95.1 µM
IC50 (Semliki Forest virus [2]; read-out: pIC50 (converted)): 95.5 µM
Activity (Semliki Forest virus [5]): inactive

CC(=O)OC[C@]12CC[C@]3(C(C)C)C1=C1[C@H](C[C@@H]4[C@@]5(C)CC[C@H](OC(C)=O)C(C)(C)[C@@H]5CC[C@@]4(C)[C@]1(C)CC2)n1c(=O)n(-c2ccccc2)c(=O)n13
Activity (Semliki Forest virus [1]): 13%
IC50 (Semliki Forest virus [2]; read-out: IC50): 19.7 µM
IC50 (Semliki Forest virus [2]; read-out: pIC50 (converted)): 19.5 µM
viability at 24 h, 50 µM [3]: 87%
viability at 24 h, 500 µM [4]: > 80%
IC50 (Sindbis virus; read-out: IC50): 6100 nM
IC50 (Sindbis virus; read-out: pIC50 (converted)): 6170 nM
Activity (Semliki Forest virus [6]): inactive
Activity (Semliki Forest virus [7]): Active
Activity (Semliki Forest virus [8]): Active
Activity (Semliki Forest virus [9]): inactive
Activity (Semliki Forest virus [10]): Active
Activity (Semliki Forest virus [11]): Active

Nc1ncnc2c1ncn2[C@@H]1O[C@H](CO)[C@@H](N)[C@H]1O
IC50 (Semliki Forest virus [2]; read-out: IC50): 18 µM
Activity (Semliki Forest virus [12]): 12%

C=C(C)[C@@H]1CC[C@]2(COC3CCCCO3)CC[C@]3(C)[C@H](CC[C@@H]4[C@@]5(C)CC[C@H](OC(C)=O)C(C)(C)[C@@H]5CC[C@]43C)[C@@H]12 (stereo not given in full)
Activity (Semliki Forest virus [1]): 10%
IC50 (Semliki Forest virus [2]; read-out: IC50): 24.7 µM
IC50 (Semliki Forest virus [2]; read-out: pIC50 (converted)): 24.5 µM
viability at 24 h, 50 µM [3]: 91%
viability at 24 h, 500 µM [4]: > 80%

C=C(C)[C@@H]1CC[C@]2(C(=O)O)CC[C@]3(C)[C@H](CC[C@@H]4[C@@]5(C)CCC(=O)C(C)(C)[C@@H]5CC[C@]43C)[C@@H]12 [BETUNOLIC ACID]
Activity (Semliki Forest virus [1]): 13%
IC50 (Semliki Forest virus [2]; read-out: IC50): 13.3 µM
IC50 (Semliki Forest virus [2]; read-out: pIC50 (converted)): 13.2 µM
viability at 24 h, 50 µM [3]: 89%
viability at 24 h, 500 µM [4]: > 80%

C=C(C)[C@@H]1CC[C@]2(COC3CCCCO3)CC[C@]3(C)[C@H](CC[C@@H]4[C@@]5(C)CC[C@H](O)C(C)(C)[C@@H]5CC[C@]43C)[C@@H]12 (stereo not given in full)
Activity (Semliki Forest virus [1]): 11%
IC50 (Semliki Forest virus [2]; read-out: IC50): 17.2 µM
IC50 (Semliki Forest virus [2]; read-out: pIC50 (converted)): 17.4 µM
viability at 24 h, 50 µM [3]: 92%
viability at 24 h, 500 µM [4]: > 80%
IC50 (Sindbis virus; read-out: IC50): 1900 nM
IC50 (Sindbis virus; read-out: pIC50 (converted)): 1910 nM
Activity (Semliki Forest virus [6]): inactive
Activity (Semliki Forest virus [7]): Active
Activity (Semliki Forest virus [8]): Active
Activity (Semliki Forest virus [9]): inactive
Activity (Semliki Forest virus [10]): Active
Activity (Semliki Forest virus [11]): Active

C=C(C)[C@@H]1CC[C@]2(COC(C)=O)CC[C@]3(C)[C@H](CC[C@@H]4[C@@]5(C)CC[C@H](O)C(C)(C)[C@@H]5CC[C@]43C)[C@@H]12
Activity (Semliki Forest virus [1]): 3%
IC50 (Semliki Forest virus [2]; read-out: IC50): 12.1 µM
IC50 (Semliki Forest virus [2]; read-out: pIC50 (converted)): 12 µM
viability at 24 h, 50 µM [3]: 87%
viability at 24 h, 500 µM [4]: > 80%

C=C(C)[C@@H]1CC[C@]2(C=O)CC[C@]3(C)[C@H](CC[C@@H]4[C@@]5(C)CCC(=O)C(C)(C)[C@@H]5CC[C@]43C)[C@@H]12 [BETULONAL]
Activity (Semliki Forest virus [1]): 8%
IC50 (Semliki Forest virus [2]; read-out: IC50): 38.3 µM
IC50 (Semliki Forest virus [2]; read-out: pIC50 (converted)): 38 µM
viability at 24 h, 50 µM [3]: 90%
viability at 24 h, 500 µM [4]: 52%

CC(=O)OC[C@]12CC[C@]3(C(C)C)C1=C1[C@H](C[C@@H]4[C@@]5(C)CC[C@H](OC(C)=O)C(C)(C)[C@@H]5CC[C@@]4(C)[C@]1(C)CC2)n1c(=O)n(Cc2ccccc2)c(=O)n13
Activity (Semliki Forest virus [1]): 1%
IC50 (Semliki Forest virus [2]; read-out: IC50): 35.9 µM
IC50 (Semliki Forest virus [2]; read-out: pIC50 (converted)): 36.3 µM
viability at 24 h, 50 µM [3]: 101%
viability at 24 h, 500 µM [4]: > 80%

CC(=O)OC[C@]12CCC(C(C)C)=C1[C@H]1CC[C@@H]3[C@@]4(C)CC[C@H](OC(C)=O)C(C)(C)[C@@H]4CC[C@@]3(C)[C@]1(C)CC2
Activity (Semliki Forest virus [1]): 15%
IC50 (Semliki Forest virus [2]; read-out: IC50): 43.2 µM
IC50 (Semliki Forest virus [2]; read-out: pIC50 (converted)): 42.7 µM
viability at 24 h, 50 µM [3]: 87%
viability at 24 h, 500 µM [4]: > 80%

CCCCn1c(=O)n2n(c1=O)[C@]1(C(C)C)CC[C@]3(COC(C)=O)CC[C@]4(C)C(=C31)[C@@H]2C[C@@H]1[C@@]2(C)CC[C@H](OC(C)=O)C(C)(C)[C@@H]2CC[C@]14C
Activity (Semliki Forest virus [1]): 19%
IC50 (Semliki Forest virus [2]; read-out: IC50): 37.9 µM
IC50 (Semliki Forest virus [2]; read-out: pIC50 (converted)): 38 µM
viability at 24 h, 50 µM [3]: 81%
viability at 24 h, 500 µM [4]: > 80%

C=C(C)[C@@H]1CC[C@]2(C(=O)O)CC[C@]3(C)[C@H](CC[C@@H]4[C@@]5(C)CC[C@H](O)C(C)(C)[C@@H]5CC[C@]43C)[C@@H]12 [BETULINIC ACID]
Activity (Semliki Forest virus [1]): 18%
IC50 (Semliki Forest virus [2]; read-out: IC50): 14.6 µM
IC50 (Semliki Forest virus [2]; read-out: pIC50 (converted)): 14.5 µM
viability at 24 h, 50 µM [3]: 123%
viability at 24 h, 500 µM [4]: > 80%
IC50 (Sindbis virus; read-out: IC50): 500 nM
IC50 (Sindbis virus; read-out: pIC50 (converted)): 457 nM
Activity (Semliki Forest virus [6]): inactive
Activity (Semliki Forest virus [7]): Active
Activity (Semliki Forest virus [8]): Active
Activity (Semliki Forest virus [9]): inactive
Activity (Semliki Forest virus [10]): Active
Activity (Semliki Forest virus [13]): Active
Activity (Semliki Forest virus [11]): Active

C=C(C)[C@@H]1CC[C@]2(CO)CC[C@]3(C)[C@H](CC[C@@H]4[C@@]5(C)CC[C@H](O)C(C)(C)[C@@H]5CC[C@]43C)[C@@H]12 [BETULIN]
Activity (Semliki Forest virus [1]): 7%
IC50 (Semliki Forest virus [2]; read-out: IC50): 45.5 µM
IC50 (Semliki Forest virus [2]; read-out: pIC50 (converted)): 45.7 µM
viability at 24 h, 50 µM [3]: 83%
viability at 24 h, 500 µM [4]: > 80%
